Assay outcomes deposited in PubChem BioAssay by several laboratories.
bCat KO growth: beta-catenin-lacking colon tumor cell growth suppression; AID 818; HCT116 beta-catenin knockout viability, CellTiter-Glo, 60 h; active compounds read low; 140,000 compounds, 1.5% hits; viability, % at 10 µM;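 active = viability at or under a set limit, the compound median less 4 SD, cut at about 6% in these data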;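 also: 0% = Hyamine 1622 control at 20 µM and 100% = untreated cell control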
PTEN del growth: growth suppressors of cells with PTEN tumor suppressor deletion | HCT116 PTEN-null viability, CellTiter-Glo, 60 h; active compounds read low | viability, % at 10 µM | 140,000 compounds, 1.2% hits;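 active = viability at or below a set limit, 4 SD under the median of all tested compounds, cut at about 3.7% in these data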;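 also: PTEN knockout HCT116 line with beta catenin targeted HCT116 as companion control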
L major viab: reduces viability of Leishmania major promastigotes; resazurin fluorescence viability; inhibition, % at 10 µM; 200,000 compounds, 9% hits; in the data active = inhibition above about 50%;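 also: promastigotes grown with compound for 44 hours at 28 °C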
Dynein transport: blocks dynein driven cargo transport along microtubules; 3617.4 mouse cells, GR-EGFP nuclear translocation imaging; test concentration mostly 20 µM; stimulated with dexamethasone, 1 µM; active compounds read low; z-score, hits read low; 220,000 compounds, 0.47% hits; AID 1381;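 active = plate z-score of nuclear minus cytoplasmic receptor signal below a set negative limit, without overly bright fluorescence or cell loss, cut at about -3.5 in these data, passing the limit was not always enough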;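 also: z-score of nuclear minus cytoplasmic ring GR-EGFP intensity difference per well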
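Buffer or medium: tetracycline-free induction medium containing charcoal-stripped FBS / Reagent: dexamethasone agonist, 1.0 µM final, for 30 min / Technique: automated 10x imaging of fixed Hoechst-stained cells / Times: induction 48 h, compound 1 h, agonist 30 min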
Autophagy mod: autophagy modulation, high-content screen | AID 463193 | 190,000 compounds, 0.98% hits | MEF GFP-LC3 puncta imaging; test concentration mostly 10 µM | calls only at 10 µM (by protocol);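 active = percentage of spot-positive cells more than 3 SD above its plate mean, without a fluorescence outlier flag or 80% toxicity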;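 also: spot-positive cell cutoff set from DMSO-treated cells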
L major 1uM: inhibitors of Leishmania major promastigote growth, repeat at 1 uM. shares compounds with L major viab. L. major promastigote growth, resazurin fluorescence, 48 h. inhibition, % at 1 µM. 1,100 compounds, 13% hits;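 active = inhibition above about 50% in both repeat tests, limit read from the data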
* marks the source's active call; other numbers are inactive results; i = inactive; ? = inconclusive; · = not tested or not shown; + = active, no number; ! = not active in a repeat. Sampled rows, rich in hits. Any-hit rate of the full collection: about 9.2%.

SMILES | bCat KO growth | PTEN del growth | L major viab | Dynein transport | Autophagy mod | L major 1uM
CCCCN(CC)Cc1c(C)[nH]c2ccccc2c1=O | 96 | 94 | -2 | -0.97 | i | ·
COc1ccc(NC(=S)N(Cc2ccc(C)cc2)Cc2ccccn2)cc1 | · | · | 95* | 0.59 | i | ·
CCN(c1ccccc1)S(=O)(=O)c1cc(C(=O)OC(C)C(=O)Nc2ccc3c(c2)OCCO3)ccc1C (stereo not drawn) | · | · | 21 | 1.4 | i | ·
C1=CN2CCC1C(c1ccccc1)C2 (stereo not drawn) | 101 | 111 | 79* | -0.63 | i | -12
O=C(N/N=C/c1ccco1)c1cc([N+](=O)[O-])cc([N+](=O)[O-])c1 | 88 | 97 | 97* | 0.0042 | i | 16
Cc1ccc(OCc2nc(C#N)c(NCc3ccc4c(c3)OCO4)o2)cc1 | 93 | 101 | 98* | -1.2 | i | -18
CC1(C)C(=O)OC(/C=C/c2cccc([N+](=O)[O-])c2)C(C)(C)C1=O (stereo not drawn) | · | · | · | 0.31 | · | ·
CCOc1ccc(OCCCCN2CCCC2)cc1 | 74 | 84 | 99* | -0.69 | i | ·
c1ccc(CNc2nc(-c3cccs3)nc3ccccc23)cc1 | 93 | 85 | 99* | -0.96 | i | 59*
O=S(=O)(c1cccs1)N1CCN(S(=O)(=O)c2cccs2)CC1 | · | · | -5 | -0.62 | i | ·
CCCCCCCCC/C(=N\O)c1ccccn1 | 3.4* | 7 | 87* | -0.56 | i | 5
C=CCn1c(O)c(N=NC(=O)OCC)c2ccccc21 | 103 | 96 | -6 | -0.19 | i | ·
O=c1[nH]cc([N+](=O)[O-])cc1Br | 93 | 98 | 61* | 0.32 | + | -5
Clc1ccc2[nH]c3c(c2c1)CCc1cn[nH]c1-3 | 71 | 72 | 54* | -1.7 | i | -9
CCC(C)NCCOc1ccc(Br)cc1 (stereo not drawn) | 88 | 97 | 82* | -0.79 | i | -7
CCCCCn1c(=N)n(CC(O)COc2ccccc2OC)c2ccccc21 (stereo not drawn) | 2.6* | 4 | 83* | -2.6 | · | 6
CCN1C(=O)C(CC(=O)Nc2ccc(Br)cc2)N(CCCc2ccccc2)C1=S (stereo not drawn) | 33 | 23 | 92* | 0.28 | i | -7
CC(=O)NC(c1ccc(Cl)cc1)c1c(O)ccc2ccc(O)cc12 (stereo not drawn) | · | · | 44 | 0.22 | i | ·
O=C(CCCn1c(=S)[nH]c2cc3c(cc2c1=O)OCO3)N1CCc2ccccc2C1 | 87 | 85 | 0 | -0.3 | i | ·
O=c1cc(-c2cccc3ccccc23)[nH][nH]1 | 98 | 104 | 80* | -0.37 | i | -11
CC(C)N=C(NS(=O)(=O)c1ccccc1)C(Cl)(Cl)Cl | 3.5* | 2.0* | 85* | -2.4 | i | ?
CC1CCC2(CC1)NC(=O)N(CC(=O)NC(=O)NC1CCCC1)C2=O (stereo not drawn) | 94 | 101 | 0 | 2.3 | i | ·
O=C(O)/C=C\C(=O)NC1CCCCC1 | 91 | 99 | -7 | 0.1 | i | ·
Clc1ccc2nnnc(-c3ccccc3)c2c1 | 3.7* | 3.1* | 86* | -0.25 | i | 4
CC1CN(C(=O)Nc2ccc(Br)cc2Cl)CC(C)O1 (stereo not drawn) | · | · | -3 | -0.2 | i | ·
SMILES | bCat KO growth | PTEN del growth | L major viab | Dynein transport | Autophagy mod | L major 1uM
CC(C)(C)c1ccc(NC(=O)c2ccccc2)c([N+](=O)[O-])c1 | · | · | 4 | 0.6 | i | ·
CNC(=O)C1C2C=CC3(O2)C1C(=O)N(C1CC1)C3C(=O)NCc1ccc(OC)cc1 (stereo not drawn) | 95 | 107 | -5 | -1.1 | i | ·
N#C/C(=C\c1ccc(-c2cccc([N+](=O)[O-])c2)o1)C(=O)Nc1nc(-c2cccs2)cs1 | · | · | · | -0.45 | · | ·
Cc1cc(C)cc(N=Cc2ccc([N+](=O)[O-])s2)c1 | 1.9* | 1.8* | 100* | -2.5 | i | 13
CCCn1nnnc1NCc1ccc(Cl)cc1Cl | · | · | 11 | 0.85 | i | ·
O=C(O)c1cc(-c2cccc(Cl)c2)nc2nc(N3CCCCC3)sc12 | 90 | 97 | 63* | -0.23 | i | -10
CC(C)=CCN1CCN(Cc2cc(C(C)C)n[nH]2)CC1CCO (stereo not drawn) | · | · | -9 | -0.53 | i | ·
O=C(NCCCN1CCOCC1)c1ccccc1 | 100 | 114 | -5 | 0.27 | i | ·
CC(C)CC(=O)OC1C(N2CCOCC2)c2c(ccc(/C=C/C(=O)N3CCOCC3)c2O)OC1(C)C (stereo not drawn) | 95 | 85 | 90* | 1.2 | i | -16
CC(C)(C)c1ccc(S(=O)(=O)N2C=CC(C(F)(F)F)=NCC2)cc1 | 84 | 95 | 59* | -0.024 | i | -13
